For 31 compounds, outcome, potentiation and inhibition results are on record in PubChem BioAssay.

Calls of active or inactive are those of the source.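 The calls were made as follows, unless noted: active = primary screen hit whose calcium fluorescence ratio, in both repeats, exceeds the weak agonist control mean by 3 SD; inactive = the rest.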

Sequence of Short transient receptor potential channel 4 (Mus musculus) (Q9QUQ5 whole entry, looked up): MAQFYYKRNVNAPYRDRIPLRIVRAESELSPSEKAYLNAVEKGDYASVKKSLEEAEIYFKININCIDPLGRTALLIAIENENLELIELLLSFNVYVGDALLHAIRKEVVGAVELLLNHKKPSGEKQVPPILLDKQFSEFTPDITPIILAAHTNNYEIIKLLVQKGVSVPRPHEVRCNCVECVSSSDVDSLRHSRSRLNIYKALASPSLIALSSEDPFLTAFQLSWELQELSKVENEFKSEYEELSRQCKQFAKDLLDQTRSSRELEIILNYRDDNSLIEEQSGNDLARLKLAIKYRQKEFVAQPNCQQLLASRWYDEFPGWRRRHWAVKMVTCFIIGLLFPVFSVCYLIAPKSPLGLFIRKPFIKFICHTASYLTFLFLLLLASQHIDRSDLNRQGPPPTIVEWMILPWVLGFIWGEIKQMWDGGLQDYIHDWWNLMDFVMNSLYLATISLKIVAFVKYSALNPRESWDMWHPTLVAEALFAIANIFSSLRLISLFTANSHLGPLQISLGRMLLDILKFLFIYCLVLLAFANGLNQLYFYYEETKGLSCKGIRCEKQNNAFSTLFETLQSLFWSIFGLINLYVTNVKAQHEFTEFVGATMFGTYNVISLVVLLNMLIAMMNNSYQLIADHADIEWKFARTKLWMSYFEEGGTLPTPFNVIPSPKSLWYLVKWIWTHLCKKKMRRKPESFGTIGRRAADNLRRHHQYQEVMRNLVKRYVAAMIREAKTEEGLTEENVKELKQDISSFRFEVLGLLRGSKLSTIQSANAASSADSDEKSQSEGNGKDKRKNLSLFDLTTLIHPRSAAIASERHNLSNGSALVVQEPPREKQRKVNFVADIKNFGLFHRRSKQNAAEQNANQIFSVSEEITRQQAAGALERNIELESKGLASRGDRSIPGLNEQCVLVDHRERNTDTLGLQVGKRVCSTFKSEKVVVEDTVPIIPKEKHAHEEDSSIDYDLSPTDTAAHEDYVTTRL

For one experiment, the system named is TRPC4 beta (transient receptor potential cation channel C4), mouse. The experiment can be described thus: positive allosteric modulators of mouse TRPC4, confirmation, cell-based, Fluo-4, HEK293 TRPC4beta/mu-opioid (AID 2555). Conditions: DAMGO EC20, Fluo-4 calcium flux, at 10 µM; stronger effect = higher value.
On to `Clc1ccc(OCC#CCN2CCCC2)cc1`, for which the outcome was inactive.
Still for that read-out and setting: under `CN(CCOc1ccc(C=C2C(=O)NC(=O)NC2=O)cc1)c1ccccn1` stands “inactive”; under `CCN1CC2C3CCC(C)(O3)C2C1` (configuration not stated), “inactive”.
Consider `CC(C)CNc1c2c(nc3ccccc13)CCC2`, for which the result was inactive.
Same read-out and setting: under `COC(=O)C1=C(c2cc3ccccc3s2)C[C@@H]2CC[C@H]1N2C(=O)NCCO` stands “inactive”.
In the case of `Cc1ccc(-c2cc(-c3ccccc3)cc(-c3ccccc3)[n+]2-c2ccccc2)cc1`, the potentiation was 18% (active).
Consider `Nc1ccccc1-[n+]1c(-c2ccccc2)cc(-c2ccccc2)cc1-c1ccccc1`, for which the result was inactive.
As for `Clc1ccc2c(c1)C(c1ccccc1Cl)=NCc1nnc(N3CCN(CCOc4ccccc4)CC3)n1-2`, the potentiation was 9% (active).
For the compound `Cc1ccccc1CN1CCNCC1`, the result was inactive.
Same read-out and setting: under `CN1CCN(Cc2cc(=O)n3ccsc3n2)CC1` stands “inactive”; under `CCC1=Nc2cc(C(=O)N3CCC4(CC3)OCCO4)ccc2Sc2ccc(Br)cc21`, “inactive”.
Regarding `CCCCN1C(=O)NC(=O)C2(Cc3c(nc4c(C)cccn4c3=O)N3CCc4ccccc4C32)C1=O` (configuration not stated), the potentiation is 23% (active).
For `C=CCOC(=O)C1=C(C)OC(N)=C(C#N)[C@@]12C(=O)N(CC(N)=O)c1ccccc12`, the potentiation was 26% (active).
For the compound `FC(F)(F)c1ccc(CN2CCNCC2)cc1`, the potentiation is 22% (active).
Consider `Clc1ccc(N2CCNCC2)nn1`, for which the outcome was inactive.
On the same count and under the same terms, under `O=[N+]([O-])c1ccc(N2CCNCC2)cc1N1CCCCCC1` stands “inactive”.
For the compound `C#CCN1C(=O)C2(C(C#N)=C(N)OC(C)=C2C(=O)OCc2ccccc2)c2ccccc21` (configuration not stated), the potentiation is 11% (active).
Same read-out and setting: under `Cc1ccc(-c2nc(N(C)C3CCN(C)CC3)c3ccccc3n2)cc1` stands 24% (active).
Still for that read-out and setting: under `c1ccc2nc(OCCN3CC3)ccc2c1` stands 17% (active).
As for `Cc1cc(OC(C)C(=O)NCc2ccncc2)c2c3c(c(=O)oc2c1)CCCC3` (configuration not stated), the outcome was inactive.
For `CCNCCNc1ccc([N+](=O)[O-])c2cccnc12`, the outcome was inactive.
Turning to `CN(C)CCn1cnc2ccccc21`, the outcome was inactive.
Regarding `COC(=O)C(O)(c1ccc(NC(=S)NC(=O)c2ccc(Cl)cc2Cl)c(C)c1)C(F)(F)F` (configuration not stated), the potentiation was 18% (active).
With `COc1ccc(C(=O)C2CN(C)CC2c2ccc(Cl)cc2)cc1` (configuration not stated), the outcome was inactive.
Consider `CC(Cc1ccccc1)NCC(=O)Nc1cc(N(C)C)nc2ccccc12` (configuration not stated), for which the result was inactive.
Same read-out and setting: under `Nc1c([N+](=O)[O-])cc(F)c(N2CCNCC2)c1Br` stands “inactive”.
Turning to `Oc1c(Br)cc(Br)cc1CN1CCN(Cc2ccccc2)CC1`, the potentiation was 44% (active).
On the same count and under the same terms, under `CCNc1cc(N2CCNCC2)ccc1[N+](=O)[O-]` stands 19% (active).
As to `CCn1ccnc1CN1CCCC(C(=O)c2cccc(C(F)(F)F)c2)C1` (configuration not stated), the result was inactive.
The same measure, in the same setting: under `CCc1ccc(OCCCN=C(C)c2c(O)n(C)c(=O)n(C)c2=O)cc1` stands “inactive”.
As for `Cc1cccc(N=Cc2c(O)n(-c3ccccc3C)c(=O)[nH]c2=O)c1`, the potentiation is 28% (active).

In the next experiment the target is Short transient receptor potential channel 4 (Mus musculus) (UniProt Q9QUQ5). The experiment can be described thus: inhibitors of mouse TRPC4 channel, confirmation, cell-based, Fluo4, HEK293 TRPC4beta/mu-opioid (AID 2636;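 active = calcium signal cut by more than 3 SD below the full-agonist control yet still positive, in both repeats and the earlier primary screen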). To be noted: DAMGO, Fluo4 calcium flux, at 10 µM; stronger effect = higher value. The procedure, abridged:
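System: HEK293 stable line with TRPC4beta plus mu-opioid receptor; reagent: DAMGO, mu-opioid agonist, submaximal dose then maximally activating dose; doses: single final compound concentration of 10 µM; times: compound pre-incubation 110 s before DAMGO; technique: Fluo4 calcium flux fluorescence, kinetic read; repeats: duplicate wells for each compound, averaged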
(In general: Calcium flux is commonly read through the fluorescence of an indicator in the cells.)
With `Clc1ccc(OCC#CCN2CCCC2)cc1`, the outcome was inactive.
As a reminder, the inhibition is the relative decrease from the control value, in per cent. Regarding `CN(CCOc1ccc(C=C2C(=O)NC(=O)NC2=O)cc1)c1ccccn1`, the inhibition is 61% (active).
For `CCN1CC2C3CCC(C)(O3)C2C1` (configuration not stated), the outcome was inactive.
On to `CC(C)CNc1c2c(nc3ccccc13)CCC2`, for which the outcome was inactive.
On the same count and under the same terms, under `COC(=O)C1=C(c2cc3ccccc3s2)C[C@@H]2CC[C@H]1N2C(=O)NCCO` stands “inactive”.
On the same count and under the same terms, under `Cc1ccc(-c2cc(-c3ccccc3)cc(-c3ccccc3)[n+]2-c2ccccc2)cc1` stands “inactive”; under `Nc1ccccc1-[n+]1c(-c2ccccc2)cc(-c2ccccc2)cc1-c1ccccc1`, “inactive”.
On the same count and under the same terms, under `Clc1ccc2c(c1)C(c1ccccc1Cl)=NCc1nnc(N3CCN(CCOc4ccccc4)CC3)n1-2` stands “inactive”; under `Cc1ccccc1CN1CCNCC1`, “inactive”.
With `CN1CCN(Cc2cc(=O)n3ccsc3n2)CC1`, the outcome was inactive.
Same read-out and setting: under `CCC1=Nc2cc(C(=O)N3CCC4(CC3)OCCO4)ccc2Sc2ccc(Br)cc21` stands “inactive”.
Still for that read-out and setting: under `CCCCN1C(=O)NC(=O)C2(Cc3c(nc4c(C)cccn4c3=O)N3CCc4ccccc4C32)C1=O` (configuration not stated) stands “inactive”; under `C=CCOC(=O)C1=C(C)OC(N)=C(C#N)[C@@]12C(=O)N(CC(N)=O)c1ccccc12`, “inactive”.
On the same count and under the same terms, under `FC(F)(F)c1ccc(CN2CCNCC2)cc1` stands “inactive”; under `Clc1ccc(N2CCNCC2)nn1`, “inactive”.
Turning to `O=[N+]([O-])c1ccc(N2CCNCC2)cc1N1CCCCCC1`, the outcome was inactive.
The same measure, in the same setting: under `C#CCN1C(=O)C2(C(C#N)=C(N)OC(C)=C2C(=O)OCc2ccccc2)c2ccccc21` (configuration not stated) stands “inactive”.
`Cc1ccc(-c2nc(N(C)C3CCN(C)CC3)c3ccccc3n2)cc1`: the result was inactive.
As to `c1ccc2nc(OCCN3CC3)ccc2c1`, the outcome was inactive.
The same measure, in the same setting: under `Cc1cc(OC(C)C(=O)NCc2ccncc2)c2c3c(c(=O)oc2c1)CCCC3` (configuration not stated) stands “inactive”; under `CCNCCNc1ccc([N+](=O)[O-])c2cccnc12`, “inactive”; under `CN(C)CCn1cnc2ccccc21`, “inactive”.
For `COC(=O)C(O)(c1ccc(NC(=S)NC(=O)c2ccc(Cl)cc2Cl)c(C)c1)C(F)(F)F` (configuration not stated), the result was inactive.
Same read-out and setting: under `COc1ccc(C(=O)C2CN(C)CC2c2ccc(Cl)cc2)cc1` (configuration not stated) stands “inactive”.
Consider `CC(Cc1ccccc1)NCC(=O)Nc1cc(N(C)C)nc2ccccc12` (configuration not stated), for which the inhibition was 82% (active).
For the compound `Nc1c([N+](=O)[O-])cc(F)c(N2CCNCC2)c1Br`, the outcome was inactive.
Same read-out and setting: under `Oc1c(Br)cc(Br)cc1CN1CCN(Cc2ccccc2)CC1` stands “inactive”; under `CCNc1cc(N2CCNCC2)ccc1[N+](=O)[O-]`, “inactive”; under `CCn1ccnc1CN1CCCC(C(=O)c2cccc(C(F)(F)F)c2)C1` (configuration not stated), “inactive”.
Still for that read-out and setting: under `CCc1ccc(OCCCN=C(C)c2c(O)n(C)c(=O)n(C)c2=O)cc1` stands “inactive”; under `Cc1cccc(N=Cc2c(O)n(-c3ccccc3C)c(=O)[nH]c2=O)c1`, “inactive”.
